# Source: PubChem BioAssay (several laboratories)
# Compounds with a hit are over-represented: about 2.1% of the library has one in this group of screens.
# PKA-R2B activ = PKA-R2B complex activation | activation, % at 11.4 µM | P22694+P31323 | 340,000 tested, 0.079% active | PKA-R2B holoenzyme dissociation, Cy5-IP20 fluorescence polarization; R2B truncated from residue 108, S112A mutant; 0% DMSO only, 100% 113 µM cGMP;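 active = activation above a cutoff set at the mean over all compounds plus 3 SD, cut at about 18% in these data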;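 note: higher means more holoenzyme dissociation and a rise in polarization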
# SR-BI uptake up = SR-BI HDL lipid transfer activation. CHO ldlA[mSR-BI] cells, DiI-HDL uptake fluorescence, 3 h; 100 = double the neutral-control signal. 320,000 tested, 0.096% active. activation, % at 12.5 µM;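 active = mean replicate activation of at least 60% and every replicate at or above 60%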;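 note: 0% = median plate neutral-control signal and 100% = twice that signal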
#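 Test system: SR-BI-overexpressing, LDLR-lacking CHO cells; Also added: labelled HDL, 10 µg/mL; Measured by: bottom-read cell fluorescence after medium removal, ex 550/em 595 nm; Timing: 3 h uptake period with compound, 37 °C; Buffer or medium: F12, 0.5% BSA, 25 mM HEPES; Doses: single compound concentration, delivered by pin transfer.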
# dFosB act = enhances mouse delta FosB homodimer DNA binding. 340,000 tested, 0.99% active. AID 493131. purified delta FosB, TAMRA-CDK5 oligo fluorescence polarization; percent of positive-control signal above neutral wells. activation, % at 25 µM;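 active = mean activation above about 17%, with every replicate also reaching it, limit read from the data, passing the limit was not always enough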
# CDK5 inh = inhibitors of human CDK5/p35 kinase | Q00535+Q15078 | Recombinant CDK5/p35, ADP-Glo luminescence, 60 min | inhibition, % at 10 µM | 330,000 tested, 0.01% active | AID 488839;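 active = highest replicate inhibition of at least 50% and at least 75% of replicates reaching 50%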;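 note: plate controls were DMSO neutral control for no effect and GW8510 at 10 µM for full effect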
# PKA-R1A activ = activators of PKA-R1A complex. PKA-R1A dissociation, Cy5-IP20 fluorescence polarization; scaled: DMSO 0%, 113 µM cGMP 100%. 340,000 tested, 0.083% active. activation, % at 11.4 µM. P00514+P68181;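 active = percent activation above the mean of all tested compounds plus 3 SD, cut at about 19% in these data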;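 note: higher means more PKAc released from R1A so a rise in polarization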
# SR-BI DiI inh = blocks mouse SR-BI lipid uptake from DiI-HDL | Q61009 | ldlA[mSR-BI] CHO cells, DiI-HDL uptake fluorescence, 3 h | inhibition, % at 12.5 µM | 320,000 tested, 0.96% active | AID 488896;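 active = mean replicate inhibition of at least 70% and a set share of replicates each scoring 70 or more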;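 note: 0% = median of neutral control wells and 100% = median of positive control wells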
# Target sequence (Q61009 whole entry, looked up): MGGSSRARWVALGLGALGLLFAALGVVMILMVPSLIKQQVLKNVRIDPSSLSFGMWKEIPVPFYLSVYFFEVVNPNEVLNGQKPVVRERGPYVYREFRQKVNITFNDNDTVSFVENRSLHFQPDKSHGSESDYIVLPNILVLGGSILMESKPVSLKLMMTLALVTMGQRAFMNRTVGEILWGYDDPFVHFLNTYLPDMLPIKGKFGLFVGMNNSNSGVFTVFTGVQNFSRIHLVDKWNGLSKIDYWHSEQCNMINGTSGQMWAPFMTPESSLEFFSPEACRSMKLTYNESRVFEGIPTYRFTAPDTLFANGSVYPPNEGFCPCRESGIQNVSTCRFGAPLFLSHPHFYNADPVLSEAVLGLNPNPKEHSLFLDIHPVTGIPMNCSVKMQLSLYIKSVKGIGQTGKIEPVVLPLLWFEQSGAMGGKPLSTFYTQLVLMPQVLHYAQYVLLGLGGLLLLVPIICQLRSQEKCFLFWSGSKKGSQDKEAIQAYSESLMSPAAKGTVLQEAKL
# Numbers without * were called inactive; ? = inconclusive; . = no result shown.
SMILES,PKA-R2B activ,SR-BI uptake up,dFosB act,CDK5 inh,PKA-R1A activ,SR-BI DiI inh
O=C(N/N=C/c1cc(Cl)cc([N+](=O)[O-])c1O)c1cccc(S(=O)(=O)N2CCOCC2)c1,-10,-125,-5,0,1,125*
COc1ccccc1N(C)S(=O)(=O)c1ccc(Cl)c(C(=O)NNC(=O)c2ccccc2O)c1,2,-81,-7,-2,-3,81*
CSc1nc(-c2ccccc2)nc(C(C)C)n1,8,2,5,0,-15,-2
COc1ccc([N+](=O)[O-])cc1C(=O)NCCOc1ccc(Cl)cc1,-2,.,-10,3,-6,.
Cc1cn(CC(=O)NCCc2ccccn2)c(=O)[nH]c1=O,12,-18,-3,-1,-15,18
Cc1nc(NC2=NCN(Cc3cccnc3)CN2)nc2ccccc12,-3,2,6,-3,-1,-2
O=C(Nc1cccc(-c2csc(Nc3ccccc3)n2)c1)c1ccccc1,-1,-77,-6,-5,0,77*
COc1cc2c(cc1NC(=S)Nc1cccc3ccccc13)oc1ccccc12,2,-77,11,-1,-5,77*
C=CCn1c(SCC(=O)N(CC)C2CCS(=O)(=O)C2)nc2cc(C(=O)O)ccc2c1=O (stereo not drawn),0,7,-1,1,-13,-7
Cc1ccc(NC(=O)c2ccc(Cl)c(S(=O)(=O)NCc3ccco3)c2)c(O)c1,-1,-90,-8,-2,-20,90*
CCn1c(CNC(=O)c2ccco2)nnc1SCC(=O)Nc1cc(F)ccc1C,4,17,1,1,3,-17
COc1cc2c(cc1NC(=S)Nc1cccc(C(F)(F)F)c1)oc1ccccc12,7,-75,-7,1,-4,75*
COC(=O)Nc1nc(-c2ccccc2)c(C(=O)c2ccccc2)s1,-3,-91,-10,1,-2,91*
CCN(CC(=O)Nc1c(F)cccc1F)C(=O)c1cc(C)oc1C,0,22,3,-1,10,-22
COc1ccc(Cl)cc1Nc1nc(-c2sc(NC(=O)c3ccco3)nc2C)cs1,-6,-89,-2,0,-7,89*
CS(=O)(=O)c1sc2nc(-c3cccs3)cc(-c3ccccc3)c2c1N,2,-66,-28,1,-20,66
CCCCn1c(N)c(N(C)C(=O)c2ccc(Br)o2)c(=O)[nH]c1=O,-4,11,-5,-1,-3,-11
O=C(Cc1c2ccccc2nc2ccccc12)c1ccccc1,-9,44,-3,-2,9,-44
COc1ccc(/C=C2\Sc3ccc(C(=O)NCc4cccnc4)cc3N(C)C2=O)cc1OC,-19,-74,-4,-2,-10,74*
CC(=O)Nc1ccc(NC(=O)COC(=O)/C=C/c2ccc3c(c2)OCO3)cc1,7,-6,4,-1,2,6
CC1CCN(c2ccccc2NC(=O)c2ccc(C#N)cc2F)CC1,.,-77,-5,0,.,77*
CCOCCn1c(C)c(C(=O)OCC)c2cc(O)c3ccccc3c21,-11,-73,-13,1,-9,73*
COc1ccc(C(=O)N=C2SC3CS(=O)(=O)CC3N2c2ccc(N(C)C)cc2)cc1OC (stereo not drawn),-3,-3,-4,-4,-3,3
O=[N+]([O-])c1cccc(-c2ccc(/C=N/NC(=S)Nc3cccc(F)c3)o2)c1,-16,-72,-13,4,0,?
COc1cc(/C=N/NC(=O)c2cccnc2)ccc1OC(=O)c1cc(OC)c(OC)c(OC)c1,11,-73,-12,1,-3,73*
SMILES,PKA-R2B activ,SR-BI uptake up,dFosB act,CDK5 inh,PKA-R1A activ,SR-BI DiI inh
O=C1c2cc(S(=O)(=O)NCCO)ccc2-c2ccc(S(=O)(=O)NCCO)cc21,8,-1,4,1,1,1
O=C(Nc1cccc(Cl)c1)C1COc2ccccc2O1 (stereo not drawn),8,4,-4,-3,3,-4
Cc1ccc(NC(=O)c2ccc(=O)[nH]c2)cc1S(=O)(=O)N1CCCCCC1,-3,-80,-17,0,1,80*
OC(COC(c1ccc(Cl)cc1)c1ccc(Cl)cc1)CN1CCCC1 (stereo not drawn),2,-1,-3,1,-4,1
CCC(C)c1ccc(NC(=O)Nc2cnccn2)cc1 (stereo not drawn),1,.,-8,-4,3,36
O=C(C[n+]1ccc(CCSc2ccc(F)cc2)cc1)c1ccccc1,-4,3,85*,20,1,-3
O=C(Nc1ccc(-c2csc(Nc3cccc(C(F)(F)F)c3)n2)cc1)c1ccccc1,-6,-97,1,-7,-9,97*
COCCSc1ccccc1C(=O)Nc1cc([N+](=O)[O-])ccc1OC,-4,-83,2,1,12,83*
COc1cc(CCN2C(=O)c3cccc4cccc(c34)C2=O)c(S(=O)(=O)NCCO)cc1OC,0,-6,12,0,14,6
COc1ccc(NC(=O)NNC(=O)COc2ccc3cc(Br)ccc3c2)c(OC)c1,5,-1,82*,0,0,1
CN(C)CCCN(C(=O)c1ccc(Br)s1)c1nc2cc3c(cc2s1)OCCO3,-5,-30,24*,1,2,30
CCN(CC)CCN(C(=O)c1ccc(C(=O)c2ccccc2)cc1)c1nc2cc3c(cc2s1)OCO3,-6,-37,48*,-1,-3,37
CCC(=O)c1cn(/C(=C\C(=O)OC(C)(C)C)CCC(OC)OC)cc1CC,-5,-14,-1,0,3,14
O=C(CN1C(=O)c2ccccc2S1(=O)=O)Nc1ncc(Cl)cc1Cl,-8,-4,-9,-2,1,4
N#C/C(=N\Nc1ccccc1F)c1nc(-c2ccccc2)cs1,3,-71,-5,1,-7,71*
COc1ccc(/C=N/Nc2nncc3ccccc23)c(OC)c1,-9,-76,-2,-1,-3,76*
CCCOc1c(Cl)cc(C(=O)Nc2ccc3c(c2)OCO3)cc1OCC,-5,-78,-9,-2,-10,78*
CN(C)c1ccc(/C=C2\CCC/C(=C\c3ccccc3)C2=O)cc1,-4,-5,-6,1,5,5
